Source: ChEMBL document CHEMBL2176992, “Synthesis and structure-activity relationship of (E)-phenoxyacrylic amide derivatives as hypoxia-inducible factor (HIF) 1α inhibitors” (J Med Chem, 2012)
Converted amounts (≈) assume the structure as drawn. The source made the active and inactive calls. The rule behind the calls is not given here.

How the values were obtained:
[1] = molecular target: T1, Hypoxia-inducible factor 1-alpha (Homo sapiens, UniProt Q16665); experiment: Inhibition of HIF1alpha in human HCT116 cells under hypoxic condition after 16 hrs by dual luciferase reporter gene assay; assay type: cell-based; conditions: hct-116
How it was run: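 HRE-luciferase reporter in HCT116 cells under hypoxia (1% O2, 94% N2, 5% CO2); luciferase read-out. IC50 from the mean of three experiments; LW6 positive control.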
Target sequence in this assay (Q16665 whole entry): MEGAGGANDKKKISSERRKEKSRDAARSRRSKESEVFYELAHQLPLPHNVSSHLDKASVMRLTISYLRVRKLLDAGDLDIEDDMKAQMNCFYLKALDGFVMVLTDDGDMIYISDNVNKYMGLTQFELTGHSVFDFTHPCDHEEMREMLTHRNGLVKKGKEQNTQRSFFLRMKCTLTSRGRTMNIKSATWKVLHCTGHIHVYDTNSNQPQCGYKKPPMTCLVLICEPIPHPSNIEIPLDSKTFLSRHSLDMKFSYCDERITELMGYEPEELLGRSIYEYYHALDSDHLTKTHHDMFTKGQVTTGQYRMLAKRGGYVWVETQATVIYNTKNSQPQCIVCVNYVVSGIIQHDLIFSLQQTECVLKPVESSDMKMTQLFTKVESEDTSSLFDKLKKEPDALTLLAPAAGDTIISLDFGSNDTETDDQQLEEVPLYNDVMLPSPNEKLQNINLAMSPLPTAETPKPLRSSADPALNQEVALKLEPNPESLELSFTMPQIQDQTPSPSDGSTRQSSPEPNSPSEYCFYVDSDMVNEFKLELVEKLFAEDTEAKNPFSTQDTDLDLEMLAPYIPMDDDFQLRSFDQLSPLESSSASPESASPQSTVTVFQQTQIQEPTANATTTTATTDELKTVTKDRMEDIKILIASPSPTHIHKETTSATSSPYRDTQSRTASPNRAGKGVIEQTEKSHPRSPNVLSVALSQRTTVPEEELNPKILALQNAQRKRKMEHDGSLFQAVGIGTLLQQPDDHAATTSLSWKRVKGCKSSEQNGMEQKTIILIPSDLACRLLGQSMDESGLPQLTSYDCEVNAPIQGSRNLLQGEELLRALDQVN

HCT-116 [2] = experiment: Cytotoxicity against human HCT116 cells assessed as cell viability after 48 hrs by SRB assay; assay type: cell-based; conditions: hct-116, 48 h
How it was run: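 Cell viability of HCT116 by sulforhodamine B assay under the hypoxic reporter-assay conditions; mean of three experiments.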

[3] = Kinetic solubility of the compound in water at pH 2 by nephlometry; assay type: physicochemical; conditions: read-out: Kinetic_solubility
How it was run: (§1)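 Kinetic aqueous solubility determined by nephelometry at pH 2, 7.4 and 9; values are the mean of three experiments.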

[4] = Kinetic solubility of the compound in water at pH 7.4 by nephlometry; assay type: physicochemical; conditions: read-out: Kinetic_solubility; how it was run: as §1
[5] = Kinetic solubility of the compound in water at pH 9 by nephlometry; assay type: physicochemical; conditions: read-out: Kinetic_solubility; how it was run: as §1
HUVEC [6] = experiment: Antiangiogenic activity in HUVECs under hypoxic condition assessed as inhibition of tube formation at 2 to 5 uM after 18 hrs; assay type: functional, cell-based; conditions: Homo sapiens
How it was run: (§2)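 HUVECs seeded on wells coated with ice-cold Matrigel, incubated with compound under 1% O2 for 18 h. Tubule branches photographed; SU11248 as VEGFR-inhibitor positive control.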

HCT-116 [7] = experiment: Downregulation of HIF1alpha mRNA expression in human HCT116 cells under hypoxic condition at 2 to 10 uM by RT-PCR analysis; assay type: functional, cell-based
How it was run: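 mRNA of HIF-1α and target genes measured by RT-PCR in compound-treated cells.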

HCT-116 [8] = experiment: Inhibition of HIF1beta expression in human HCT116 cells under hypoxic condition assessed as protein accumulation at 0.05 to 30 uM by Western blot analysis; assay type: functional, cell-based
How it was run: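 HCT116 cells under hypoxia treated with compound at various concentrations; HIF-1β protein level in lysates assessed by Western blot alongside HIF-1α.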

A549 = experiment: Inhibition of HIF1alpha expression in human A549 cells under hypoxic condition assessed as decrease in protein accumulation by Western blot analysis; assay type: functional, cell-based
How it was run: (§3)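 Cells held under hypoxia (1% O2, 94% N2, 5% CO2) with compound at various concentrations; HIF-1α protein in lysates detected by Western blot. LW6 as control; HIF-1β also probed.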

HCT-116 [9] = experiment: Inhibition of HIF1alpha expression in human HCT116 cells under hypoxic condition assessed as decrease in protein accumulation by Western blot analysis; assay type: functional, cell-based; how it was run: as §3
[10] = molecular target: T1, Hypoxia-inducible factor 1-alpha; experiment: Inhibition of HIF1alpha in human HCT116 cells under hypoxic condition assessed as decrease in EPO mRNA expression by RT-PCR analysis; assay type: cell-based; conditions: HCT-116
How it was run: (§4)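 HCT116 cells were treated under hypoxia (1% O2, 94% N2, 5% CO2), and the 2 μM test level was named. mRNA of HIF-1α and its targets (VEGF, EPO, MMP-9) was measured by RT-PCR.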
Target sequence in this assay (Q16665 whole entry, looked up): as the sequence (Q16665 whole entry) above

[11] = molecular target: T1, Hypoxia-inducible factor 1-alpha; experiment: Inhibition of HIF1alpha in human HCT116 cells under hypoxic condition assessed as decrease in MMP9 mRNA expression by RT-PCR analysis; assay type: cell-based; conditions: HCT-116; how it was run: as §4
Target sequence in this assay (Q16665 whole entry, looked up): as the sequence (Q16665 whole entry) above

[12] = molecular target: T1, Hypoxia-inducible factor 1-alpha; experiment: Inhibition of HIF1alpha in human HCT116 cells under hypoxic condition at 5 uM after 12 hrs by dual luciferase reporter gene assay in absence of dipyridol; assay type: cell-based; conditions: HCT-116
How it was run: (§5)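 HCT116 cells were cotransfected with pGL3-HRE-luciferase and pRL-SV40 and incubated 24 h. They were then held under hypoxia 4 h and treated with 5 μM compound for 12 h under hypoxia, with 200 μM dipyridol added where stated. Firefly luciferase was read against Renilla.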
Target sequence in this assay (Q16665 whole entry, looked up): as the sequence (Q16665 whole entry) above

HeLa = experiment: Inhibition of HIF1alpha expression in human HeLa cells under hypoxic condition assessed as decrease in protein accumulation by Western blot analysis; assay type: functional, cell-based; how it was run: as §3
[13] = molecular target: T1, Hypoxia-inducible factor 1-alpha; experiment: Inhibition of HIF1alpha in human HCT116 cells under hypoxic condition assessed as increase in VHL expression at 2 to 5 uM by dual luciferase reporter gene assay; assay type: cell-based; conditions: HCT-116
How it was run: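 HCT116 cells were exposed to 0, 2 or 5 μM compound under hypoxia (1% O2, 94% N2, 5% CO2). They were lysed in RIPA buffer, and total lysates were examined for VHL expression.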
Target sequence in this assay (Q16665 whole entry, looked up): as the sequence (Q16665 whole entry) above

[14] = molecular target: T1, Hypoxia-inducible factor 1-alpha; experiment: Inhibition of HIF1alpha in human HCT116 cells under hypoxic condition at 5 uM after 12 hrs by dual luciferase reporter gene assay in presence of dipyridol; assay type: cell-based; conditions: HCT-116; how it was run: as §5
Target sequence in this assay (Q16665 whole entry, looked up): as the sequence (Q16665 whole entry) above

LoVo = experiment: Inhibition of HIF1alpha expression in human LoVo cells under hypoxic condition assessed as decrease in protein accumulation by Western blot analysis; assay type: functional, cell-based; how it was run: as §3
[15] = molecular target: T1, Hypoxia-inducible factor 1-alpha; experiment: Inhibition of HIF1alpha in human HCT116 cells under hypoxic condition assessed as decrease in VEGF mRNA expression by RT-PCR analysis; assay type: cell-based; conditions: HCT-116; how it was run: as §4
Target sequence in this assay (Q16665 whole entry, looked up): as the sequence (Q16665 whole entry) above

HCT-116 [16] = experiment: Antimigratory activity against human HCT116 cells assessed as inhibition of cell migration after 24 hrs by wound healing assay; assay type: functional, cell-based
How it was run: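 Scratch-wound migration of HCT116 cells formed with culture inserts; cells treated with compound or SU11248 and wound closure observed over 24 h.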

HUVEC [17] = experiment: Cytotoxicity against HUVECs assessed as growth inhibition at 1 to 5 uM after 48 hrs by SRB assay; assay type: cell-based; conditions: human
How it was run: (§6)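 HUVEC growth inhibition measured by sulforhodamine B assay, run in parallel with the Matrigel tube-formation incubation (compound or SU11248).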

PC-3 = experiment: Inhibition of HIF1alpha expression in human PC3 cells under hypoxic condition assessed as decrease in protein accumulation by Western blot analysis; assay type: functional, cell-based; how it was run: as §3
[18] = molecular target: T1, Hypoxia-inducible factor 1-alpha; experiment: Inhibition of HIF1alpha in human HCT116 cells under normoxic condition assessed as increase in VHL expression at 2 to 5 uM by dual luciferase reporter gene assay; assay type: cell-based; conditions: HCT-116
HUVEC [19] = experiment: Cytotoxicity against HUVECs assessed as growth inhibition at 0.5 to 2 uM after 48 hrs by SRB assay; assay type: cell-based; conditions: human; how it was run: as §6
HUVEC [20] = experiment: Antiangiogenic activity in HUVECs under hypoxic condition assessed as inhibition of tube formation at 2 uM after 18 hrs; assay type: functional, cell-based; conditions: Homo sapiens; how it was run: as §2
[21] = molecular target: T1, Hypoxia-inducible factor 1-alpha; experiment: Inhibition of HIF1alpha in human HCT116 cells under hypoxic condition at 0.4 uM after 12 hrs by dual luciferase reporter gene assay in presence of dipyridol; assay type: cell-based; conditions: HCT-116
How it was run: (§7)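 Cells cotransfected with pGL3-HRE-luciferase and pRL-SV40, incubated 24 h, then 4 h hypoxia. Then treated with compound (17-AAG 0.4 μM; test 5 μM) with or without 200 μM dipyridol for 12 h under hypoxia. Firefly luciferase normalised to Renilla.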

[22] = molecular target: T1, Hypoxia-inducible factor 1-alpha; experiment: Inhibition of HIF1alpha in human HCT116 cells under hypoxic condition at 0.4 uM after 12 hrs by dual luciferase reporter gene assay in absence of dipyridol; assay type: cell-based; conditions: HCT-116; how it was run: as §7

SMILES | IC50 [1] | Activity (HCT-116 [2]) | further results
COC(=O)c1cc(NC(=O)/C=C/Oc2ccc(C34CC5CC(CC(C5)C3)C4)cc2)ccc1O | > 20000 nM | > 20 µM | 
COC(=O)c1cccc(NC(=O)/C=C/Oc2ccc(C34CC5CC(CC(C5)C3)C4)cc2)c1 |  | > 20 µM | solubility kinetic [3]: 4.25 µM (≈ 1.83 µg/mL); solubility kinetic [4]: 6.56 µM (≈ 2.83 µg/mL); solubility kinetic [5]: 12.2 µM (≈ 5.27 µg/mL)
COC(=O)c1ccc(O)c(NC(=O)COc2ccc(C34CC5CC(CC(C5)C3)C4)cc2)c1 | 2440 nM | > 20 µM | solubility kinetic [3]: 68.2 µM (≈ 29.7 µg/mL); solubility kinetic [4]: 6.85 µM (≈ 2.98 µg/mL); solubility kinetic [5]: 44.9 µM (≈ 19.6 µg/mL)
COC(=O)c1cccc(NC(=O)/C=C/Oc2ccc(C34CC5CC(CC(C5)C3)C4)cc2C)c1 | 4120 nM | > 20 µM | 
CCN(CC)CCNC(=O)c1c(C)[nH]c(/C=C2\C(=O)Nc3ccc(F)cc32)c1C [SUNITINIB] |  |  | Activity (HUVEC [19]): Non-toxic; inhibition (HUVEC [20]): Active; inhibition (HCT-116 [16]): Active
C=CCNC1=C2C[C@@H](C)C[C@H](OC)[C@H](O)[C@@H](C)/C=C(\C)[C@H](OC(N)=O)[C@@H](OC)/C=C\C=C(/C)C(=O)NC(=CC1=O)C2=O |  |  | inhibition [21]: Active; inhibition [22]: Active
NS(=O)(=O)c1cccc(NC(=O)/C=C/Oc2ccc(C34CC5CC(CC(C5)C3)C4)cc2)c1 | 2380 nM | > 20 µM | 
CC(C)NC(=O)c1cccc(NC(=O)/C=C/Oc2ccc(C34CC5CC(CC(C5)C3)C4)cc2)c1 | > 20000 nM | > 20 µM | 
O=C(/C=C/Oc1ccc(C23CC4CC(CC(C4)C2)C3)cc1)Nc1cccc(C(=O)O)c1 | > 20000 nM | > 20 µM | 
COC(=O)c1cccc(NC(=O)/C=C/Oc2ccc(C(C)(C)CC(C)(C)C)cc2)c1 | 1040 nM | > 20 µM | 
O=C(/C=C/Oc1ccc(C23CC4CC(CC(C4)C2)C3)cc1)Nc1cccc(C(=O)NCCCn2ccnc2)c1 | 1850 nM | > 20 µM | 
O=C(/C=C/Oc1ccc(C23CC4CC(CC(C4)C2)C3)cc1)Nc1cccc(C(=O)NCCN2CCOCC2)c1 | 1070 nM | > 20 µM | 
COC(=O)c1cccc(NC(=O)CCCOc2ccc(C34CC5CC(CC(C5)C3)C4)cc2)c1 | 15800 nM | > 20 µM | 
CS(=O)(=O)c1cccc(NC(=O)/C=C/Oc2ccc(C34CC5CC(CC(C5)C3)C4)cc2)c1 | 1180 nM | > 20 µM | 

The next lines start with results.

IC50 [1] | SMILES | Activity (HCT-116 [2]) | further results
1840 nM | COCCOC(=O)c1cccc(NC(=O)/C=C/Oc2ccc(C34CC5CC(CC(C5)C3)C4)cc2)c1 | > 20 µM | 
2620 nM | CN(C)CCOC(=O)c1cccc(NC(=O)/C=C/Oc2ccc(C34CC5CC(CC(C5)C3)C4)cc2)c1 | > 20 µM | 
2540 nM | COC(=O)c1cccc(NC(=O)CCOc2ccc(C34CC5CC(CC(C5)C3)C4)cc2)c1 | > 20 µM | 
120 nM | O=C(/C=C/Oc1ccc(C23CC4CC(CC(C4)C2)C3)cc1)Nc1cccc(C(=O)OCCN2CCOCC2)c1 | > 20 µM | solubility kinetic [3]: 45.1 µM (≈ 23.9 µg/mL); inhibition (HUVEC [6]): Active; Activity (HCT-116 [7]): inactive; inhibition (HCT-116 [8]): inactive; inhibition (A549): Dose-dependent effect; inhibition (HCT-116 [9]): Dose-dependent effect; inhibition [10]: Dose-dependent effect; inhibition [11]: Dose-dependent effect; inhibition [12]: Active; solubility kinetic [4]: 113 µM (≈ 60 µg/mL); inhibition (HeLa): Dose-dependent effect; inhibition [13]: Active; solubility kinetic [5]: 61.3 µM (≈ 32.5 µg/mL); inhibition [14]: inactive; inhibition (LoVo): Dose-dependent effect; inhibition [15]: Dose-dependent effect; inhibition (HCT-116 [16]): Active; Activity (HUVEC [17]): Non-toxic; inhibition (PC-3): Dose-dependent effect; inhibition [18]: Active
820 nM | CCOC(=O)c1cccc(NC(=O)/C=C/Oc2ccc(C34CC5CC(CC(C5)C3)C4)cc2)c1 | > 20 µM | 
6030 nM | COC(=O)c1cccc(NC(=O)/C=C/Oc2ccc(C(C)(C)C)cc2)c1 | > 20 µM | 
> 20000 nM | O=C(/C=C/Oc1ccc(C23CC4CC(CC(C4)C2)C3)cc1)Nc1cccc(C(=O)NCc2ccco2)c1 | > 20 µM | 
1340 nM | O=C(/C=C/Oc1ccc(C23CC4CC(CC(C4)C2)C3)cc1)Nc1cccc(C(=O)NCCc2ccncc2)c1 | > 20 µM | 
> 20000 nM | NC(=O)c1cccc(NC(=O)/C=C/Oc2ccc(C34CC5CC(CC(C5)C3)C4)cc2)c1 | > 20 µM | 
1350 nM | O=C(/C=C/Oc1ccc(C23CC4CC(CC(C4)C2)C3)cc1)Nc1cccc(C(=O)OCCN2CCCC2)c1 | > 20 µM | 
2170 nM | COC(=O)c1ccc(NC(=O)/C=C/Oc2ccc(C34CC5CC(CC(C5)C3)C4)cc2)cc1 | > 20 µM | 
5030 nM | COC(=O)c1cccc(NC(=O)COc2ccc(C34CC5CC(CC(C5)C3)C4)cc2)c1 | > 20 µM | 
